Test results from the array DNA melting data of Ke et al. (doi:10.1101/2024.01.08.574731).

What was measured:
[1] = melting temperature; fluorescence melt of hairpins on a sequencing array, two-state fit, raised by 9.35 °C to match UV melts; details: sodium 0.088 M
In short: (§1)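 Melting temperature and folding enthalpy were derived from bootstrapped two-state fits. The fitted temperatures were raised by 9.35 °C to agree with UV melts, and four replicates were combined by inverse variance. The underlying data were Cy3 fluorescence images of library hairpins, with annealed Cy3 and quencher oligos, on a sequenced MiSeq flow cell in 50 mM Na-HEPES pH 8.0, 25 mM NaCl, taken in 2.5 °C steps up to 60 °C, normalised to pre-quench Cy3 and to control constructs.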

[2] = folding enthalpy; higher = less favourable; fluorescence melt of hairpins on a sequencing array, two-state fit; details: sodium 0.088 M
In short: as §1

Row | Sequence | Tm [1] [°C] | folding enthalpy [2] [kcal/mol]
1 | GTGAGCGAAAGCTACAC ((((((....))).))) | 49.1 | -16.1
2 | GTGAGGAAACTCAC (((((....))))) | 51.9 | -24.5
3 | GTGAGGCGAAAGCCCCAC (((.(((....))).))) | 53.8 | -22.8
4 | GTGAGTGAAAACTCAC ((((((....)))))) | 59.1 | -37.7
5 | GTGAGTGGAAACATTCGC (.((.((....)).)).) | 33.4 | -16.4
6 | GTGATACGAAAGTACCAC (((.(((....))).))) | 45.6 | -32.7
7 | GTGATAGGAAACTATCGC (.(((((....))))).) | 46.3 | -38.2
8 | GTGATCGAAAGATACAC ((((((....))).))) | 35.8 | -22.1
9 | GTGATCGAAAGATCAC ((((((....)))))) | 67.4 | -37.1
10 | GTGATCGAAAGATCTCAC ((((((....)))..))) | 39.1 | -11.4
11 | GTGATCGAAAGATTACAC ((((((....)))..))) | 38.5 | -20
12 | GTGATCGGAAACGATTGC (..((((....))))..) | 40.5 | -22.1
13 | GTGATGGGAAACCATCGC (.(((((....))))).) | 55.1 | -23.7
14 | GTGATGGGAAACCGTCAC ((((.((....)).)))) | 52.9 | -50.2
15 | GTGATTCGAAAGAAACAC (((.(((....))).))) | 46.5 | -30
16 | GTGATTGGAAACAATTAC ((.((((....)))).)) | 37.5 | -32.3
17 | GTGCACCGAAAGGTCAC (((.(((....)))))) | 52.5 | -26.3
18 | GTGCACGAAAGTGACCAC ((((((....)))..))) | 41.3 | -12.7
19 | GTGCACGAAAGTGGACAC ((((((....)))..))) | 52.6 | -15.2
20 | GTGCACGAAAGTGGCAC ((((((....))).))) | 59.4 | -25.1
21 | GTGCACGAAAGTGTCCAC ((((((....)))..))) | 34.8 | -10.8
22 | GTGCACGCGAAAGCGCAC (((..(((....)))))) | 56.3 | -15.4
23 | GTGCACGGAAACGCACAC (((..((....))..))) | 38.5 | -19.9

Row | Sequence | Tm [1] [°C] | folding enthalpy [2] [kcal/mol]
24 | GTGCAGCGAAAGCTTCAC (((.(((....))).))) | 51.6 | -27.6
25 | GTGCATGGAAACATACAC (((.(((....))).))) | 39.3 | -35
26 | GTGCCATCGAAAGATCAC (((..(((....)))))) | 38.4 | -5.32
27 | GTGCCCACGAAAGTGCAC (((..(((....)))))) | 44.9 | -15.5
28 | GTGCCCGAAAGGGAACAC ((((((....)))..))) | 52.5 | -15.2
29 | GTGCCCGAAAGGGACCAC ((((((....)))..))) | 49.5 | -11.3
30 | GTGCCGGGAAACCGGTGC (..((((....))))..) | 52.7 | -19.4
31 | GTGCCTCGAAAGAGACAC (((.(((....))).))) | 52.6 | -42.5
32 | GTGCCTCGAAAGAGCCAC (((.(((....))).))) | 43.2 | -21
33 | GTGCGAGAAATCGCAC ((((((....)))))) | 68.2 | -28
34 | GTGCGAGGAAACTCGTGC (..((((....))))..) | 48.4 | -23.3
35 | GTGCGAGGAAACTTGCGC (.((.((....)).)).) | 46 | -18.1
36 | GTGCGCGAAAGCGCCAC ((((((....))).))) | 52.2 | -8.65
37 | GTGCGCGAAAGCGGCCAC ((((((....)))..))) | 45.9 | -11.5
38 | GTGCGCGAAAGCGGGCAC ((((((....)))..))) | 60.7 | -15.9
39 | GTGCGCGAAAGCGTACAC ((((((....)))..))) | 60.5 | -11.9
40 | GTGCGGCCGAAAGGCCAC (((..(((....)))))) | 64.1 | -10.1
41 | GTGCGGCGAAAGCCCCAC (((.(((....))).))) | 47.6 | -23
42 | GTGCGGGGAAACCTGCGC (.((.((....)).)).) | 51.9 | -26.7
43 | GTGCGTCGAAAGACCCAC (((.(((....))).))) | 45.8 | -26.2
44 | GTGCGTGGAAACGTGCAC ((((..(....)..)))) | 50.8 | -25.3
45 | GTGCTACGAAAGTACCAC (((.(((....))).))) | 37.8 | -26
46 | GTGCTAGGAAACTAGCAC (((((((....))))))) | 65 | -49.4

Row | Sequence | Tm [1] [°C] | folding enthalpy [2] [kcal/mol]
47 | GTGCTAGGAAACTAGTAC ((.((((....)))).)) | 44.9 | -33.5
48 | GTGCTAGGAAACTGGTAC ((.(.((....)).).)) | 32.6 | -18.9
49 | GTGCTATCGAAAGATCAC (((..(((....)))))) | 30.6 | -13
50 | GTGCTCCGAAAGGACCAC (((.(((....))).))) | 45 | -27.5
51 | GTGCTCGAAAGAGCCCAC ((((((....)))..))) | 35.8 | -8.93
52 | GTGCTCGAAAGAGTACAC ((((((....)))..))) | 49.7 | -14.3
53 | GTGCTCGGAAACGGGCAC ((((.((....)).)))) | 61.4 | -47
54 | GTGCTGGAAACAGCAC ((((((....)))))) | 67.6 | -33.2
55 | GTGCTGGGAAACCAGTGC (..((((....))))..) | 47.5 | -27.9
56 | GTGCTTGGAAACAGGCAC ((((.((....)).)))) | 53.4 | -41
57 | GTGGAACGAAAGTTCAC (((.(((....)))))) | 44.9 | -11.2
58 | GTGGAAGAAATTCCAC ((((((....)))))) | 51.8 | -34.8
59 | GTGGAAGGAAACTTCCAC (((((((....))))))) | 62 | -42.7
60 | GTGGAATCGAAAGATCAC (((..(((....)))))) | 33.9 | -19.2
61 | GTGGACCGAAAGGTACAC (((.(((....))).))) | 67 | -30.4
62 | GTGGACCGAAAGGTCAC (((.(((....)))))) | 53.7 | -10.4
63 | GTGGACCGAAAGGTGCAC (((.(((....))).))) | 67.3 | -24.7
64 | GTGGACGAAAGTCAACAC ((((((....)))..))) | 45.9 | -15.3
65 | GTGGACGAAAGTCACAC ((((((....))).))) | 50 | -20.9
66 | GTGGACGAAAGTCGCCAC ((((((....)))..))) | 43 | -18
67 | GTGGACGAAAGTCGTCAC ((((((....)))..))) | 40.1 | -16.3
68 | GTGGACGAAAGTCTACAC ((((((....)))..))) | 51.2 | -16.3
69 | GTGGACGAAAGTCTCCAC ((((((....)))..))) | 38.8 | -17.2

Row | Sequence | Tm [1] [°C] | folding enthalpy [2] [kcal/mol]
70 | GTGGACGGAAACGTCCGC (.(((((....))))).) | 62 | -18.4
71 | GTGGACGGAAACGTTCAC (((.(((....))).))) | 55 | -42.2
72 | GTGGAGAAATCCAC (((((....))))) | 49.3 | -25.7
73 | GTGGAGGGAAACCTCTGC (..((((....))))..) | 37.6 | -19.2
74 | GTGGATGCGAAAGCACAC (((..(((....)))))) | 45.4 | -17.9
75 | GTGGATGGAAACGTTCAC (((.(.(....).).))) | 32.4 | -16.7
76 | GTGGCACGAAAGTGTCAC (((.(((....))).))) | 67.2 | -42
77 | GTGGCAGGAAACCACCAC ((((..(....)..)))) | 35 | -22.5
78 | GTGGCAGGAAACTACCAC ((((.((....)).)))) | 44.6 | -34.2
79 | GTGGCCACGAAAGTGCAC (((..(((....)))))) | 38.1 | -12.5
80 | GTGGCCCCGAAAGGGCAC (((..(((....)))))) | 57.5 | -15
81 | GTGGCCGAAAGGCGCAC ((((((....))).))) | 56.3 | -13.9
82 | GTGGCCGAAAGGCGTCAC ((((((....)))..))) | 43.5 | -12.2
83 | GTGGCCGGAAACGGCTAC ((.((((....)))).)) | 60.3 | -20.4
84 | GTGGCCGGAAACGGTCAC (((.(((....))).))) | 66.1 | -37.2
85 | GTGGCCGGAAACGGTCGC (.(.(((....))).).) | 53.4 | -39.5
86 | GTGGCGACGAAAGTCCAC (((..(((....)))))) | 42.8 | -17.3
87 | GTGGCGGGAAACCGCCGC (.(((((....))))).) | 66.6 | -14.9
88 | GTGGCGGGAAACCGTCAC (((.(((....))).))) | 63.5 | -40.6
89 | GTGGCTCGAAAGAGTCAC (((.(((....))).))) | 63.8 | -49.6
90 | GTGGGACGAAAGTCACAC (((.(((....))).))) | 68.9 | -29.6
91 | GTGGGAGGAAACTTCCGC (.((.((....)).)).) | 40.6 | -23.9
